An excerpt weighted towards active compounds, which were near 5.4% of everything screened.
SKKanGAS inh: inhibitors of SKKanGAS S. pyogenes growth in kanamycin (SK-promoter or general growth effect); inhibition, % at 7.5 µM; AID 1662; 300,000 compounds, 1.3% hits; BacTiter-Glo, 6 h;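 active = mean replicate score, as percent of positive control median, at least 50; inconclusive = mean below 50 but one replicate at or above 50; inactive = mean and every replicate below 50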;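 also: strain carries kanamycin resistance gene driven by streptokinase promoter and grows in 40 µg/ml kanamycin; loss of luminescence reflects streptokinase promoter inhibition or plain growth inhibition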
CSC inhib: cancer stem cell inhibition. cancer stem cell-like cells viability, luminescence. inhibition, % at 7.5 µM. 300,000 compounds, 1.1% hits. AID 2717; in the data active = inhibition above about 75%; inconclusive = no clear call, values can overlap the other calls; tested in HMLE shEcad cells
aSyn UTR inh: 5' untranslated region of α-synuclein, MLPCN primary screen. alpha-synuclein 5'UTR reporter, inhibitor activity. inhibition, % (tested at 7.5 µM). 300,000 compounds, 0.82% hits; in the data active = inhibition above about 60%; inconclusive = no clear call, values can overlap the other calls;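 also: H4 neuroglioblastoma cells stably carrying SNCA 5'UTR luciferase fusion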
T cruzi inh: T. cruzi replication inhibition; T. cruzi beta-gal in NIH3T3, luminescence, 90 h; inhibition, % (no concentration beside the values); 300,000 compounds, 1.4% hits; AID 1885;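 active = mean inhibition across valid replicates above about 55%, limit read from the data; inconclusive = mean below that limit but half or more replicates reach it; inactive = mean below it, under half of replicates reach it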;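 also: signal also drops with host cell toxicity which is not excluded here; higher percent means less beta-gal luminescence so fewer parasites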
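Assay system: NIH/3T3 fibroblasts plus reporter T. cruzi. Amount: NIH/3T3 cells, 5,000 per well. Buffer or medium: DMEM, 2% fetal bovine serum. Doses: compound pinned at 50 nL/well, DMSO. Schedule: ≥90 h infection period, 3 h prior cell attachment. Signal: luminescent β-galactosidase signal after 60 min lysis. Read-out: parasite load inhibition, %.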
Mdm2-MdmX inh: human Mdm2/MdmX binding inhibition; inhibition, % at 8 µM; 330,000 compounds, 3% hits; SaOS-2 split-luciferase Mdm2/MdmX complementation, luminescence; O15151+Q00987;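 active = inhibition of at least 50% at 8 µM in the primary screen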
Target sequence (O15151 whole entry, looked up): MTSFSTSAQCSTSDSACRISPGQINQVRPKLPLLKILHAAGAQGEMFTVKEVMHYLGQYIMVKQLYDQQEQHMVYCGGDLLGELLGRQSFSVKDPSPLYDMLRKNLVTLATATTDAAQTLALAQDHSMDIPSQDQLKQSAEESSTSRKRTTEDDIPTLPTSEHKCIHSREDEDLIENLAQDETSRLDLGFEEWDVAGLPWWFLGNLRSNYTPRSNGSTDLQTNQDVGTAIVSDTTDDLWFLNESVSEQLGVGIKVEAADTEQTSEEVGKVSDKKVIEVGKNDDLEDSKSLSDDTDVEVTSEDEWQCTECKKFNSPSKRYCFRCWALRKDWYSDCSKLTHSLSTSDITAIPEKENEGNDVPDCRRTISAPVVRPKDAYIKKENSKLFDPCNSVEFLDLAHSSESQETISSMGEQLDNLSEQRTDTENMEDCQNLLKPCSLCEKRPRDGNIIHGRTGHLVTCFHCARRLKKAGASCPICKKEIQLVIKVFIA
Target sequence (Q00987 whole entry, looked up): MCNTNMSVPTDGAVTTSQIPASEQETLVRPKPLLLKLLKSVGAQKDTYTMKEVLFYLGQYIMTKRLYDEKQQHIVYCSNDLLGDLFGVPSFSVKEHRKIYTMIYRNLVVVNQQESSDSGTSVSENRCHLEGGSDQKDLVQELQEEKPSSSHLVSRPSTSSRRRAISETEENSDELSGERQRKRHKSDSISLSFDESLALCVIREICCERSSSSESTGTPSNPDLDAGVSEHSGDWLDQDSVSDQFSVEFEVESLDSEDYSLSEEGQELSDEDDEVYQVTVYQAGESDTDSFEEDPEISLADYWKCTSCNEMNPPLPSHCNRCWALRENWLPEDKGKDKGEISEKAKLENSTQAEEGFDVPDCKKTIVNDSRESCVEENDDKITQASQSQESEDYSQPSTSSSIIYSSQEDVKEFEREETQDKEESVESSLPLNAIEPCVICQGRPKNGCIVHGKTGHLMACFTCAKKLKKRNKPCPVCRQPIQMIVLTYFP
Mdm2 MdmX conf: human Mdm2/MdmX binding inhibition, confirmed; shares compounds with Mdm2-MdmX inh; luminescent assay; inhibition, % at 8 µM; 10,000 compounds, 55% hits; AID 489028; in the data active = inhibition above about 40%
FLuc counter: inhibits full-length luciferase, flagging false Mdm2/MdmX hits; shares compounds with Mdm2-MdmX inh; SaOS-2 full-length luciferase counterscreen, luminescence; inhibition, % at 8 µM; 6,200 compounds, 77% hits; AID 504607;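 active = mean inhibition at 8 µM reaching about 37%, which flags the compound as non-specific, limit read from the data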;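 also: p53-null SaOS-2 cells with luciferase driven by a doxycycline-inducible promoter; compound on cells about two nights before reading with doxycycline added after day one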
Of the large screens only hits and unclear results are named; the others gave an inactive call (follow-up assays come after a bar, where shown).

O=C(OCn1ncc(Cl)c(Cl)c1=O)c1ccc(C(F)(F)F)cc1	T cruzi inh 63.5, Mdm2-MdmX inh 71.9 (no result: CSC inhib) | Mdm2 MdmX conf 74.0 | FLuc counter 53.0
Cc1cc(N/N=C/c2cccc(Cl)c2)nc(NCc2ccccc2)n1	none
CCOc1cc(/C=C(/C#N)c2nc3ccccc3[nH]2)ccc1OCc1ccc(C(=O)O)o1	none
CCCc1cc(=O)[nH]c(SC(C)C(=O)N2c3ccccc3CC2C)n1 (stereo unspecified)	none (no result: SKKanGAS inh, aSyn UTR inh, T cruzi inh)
O=S(=O)(c1cccc(NC(=S)N2CCN(c3cccc(Cl)c3)CC2)c1)C(F)F	Mdm2-MdmX inh 52.0 | Mdm2 MdmX conf inactive
COc1ccc(-c2ccc3c(c2)S(=O)(=O)c2cccc(C(=O)NCCOc4ccccc4)c2C3=O)cc1OC	Mdm2-MdmX inh 76 (no result: SKKanGAS inh, aSyn UTR inh, T cruzi inh) | Mdm2 MdmX conf inactive
CCN(CC(=O)Nc1ccccc1C(F)(F)F)C(=O)CCS(=O)(=O)c1ccc(C)cc1	none
CC(Sc1nnc(NCc2ccccc2)s1)C(=O)Nc1ccc2c(c1)C(=O)c1ccccc1C2=O (stereo unspecified)	none
Cc1occc1C(=O)Nc1cccc(C(=O)NCc2ccccc2)c1	none
O=C(COc1ccc(/C=N/NC(=O)c2cc3ccccc3o2)cc1Cl)Nc1ccccc1	CSC inhib 116, aSyn UTR inh 101, T cruzi inh 73, Mdm2-MdmX inh 97 | Mdm2 MdmX conf inactive
CN(C)CCn1c2ccccc2c2nc3ccc([N+](=O)[O-])cc3cc21	CSC inhib inconclusive, aSyn UTR inh 103.7, Mdm2-MdmX inh 100.3 | Mdm2 MdmX conf 83.6 | FLuc counter 59.7
COc1ccccc1/C=N/NC(=O)c1cc2c(OC)c(OC)ccc2[nH]1	none
COc1ccc(C(=O)NCCc2nnc3ccc(SCC(=O)N4CCCC4)nn23)cc1	none
Cc1ccc(S(=O)(=O)NCCN2CCOCC2)s1	none
O=C(Oc1cccc(/C=N/Nc2nc(Nc3ccccc3)nc(N3CCOCC3)n2)c1)c1ccco1	SKKanGAS inh inconclusive, Mdm2-MdmX inh 58 | Mdm2 MdmX conf 49 | FLuc counter 118
COc1ccc(-c2nc3ccc(N4CCCC4)cc3c(=O)[nH]2)cc1OC	Mdm2-MdmX inh 52 | Mdm2 MdmX conf 57 | FLuc counter 56
C[C@@H]1C=CC(=O)O[C@@H]1c1ccc(Cl)cc1	Mdm2-MdmX inh 79 | Mdm2 MdmX conf 61 | FLuc counter inactive
CCOC(=O)c1sc(NC(=O)Nc2ccc(Cl)cc2)cc1C	SKKanGAS inh 81, T cruzi inh 65, Mdm2-MdmX inh 75 | Mdm2 MdmX conf 86 | FLuc counter 55
Clc1cccc(Cl)c1/C=N/Nc1c(Cl)cncc1Cl	Mdm2-MdmX inh 64.9 (no result: CSC inhib) | Mdm2 MdmX conf 64.2 | FLuc counter inactive
COc1cc2oc(=O)cc(-c3ccc(-c4ccc(CO)cc4)cc3)c2c(OC)c1OC	Mdm2-MdmX inh 68 (no result: SKKanGAS inh, CSC inhib, aSyn UTR inh, T cruzi inh) | Mdm2 MdmX conf 64 | FLuc counter 48
COc1cccc(/C=C2/SC(=S)N(CCCC(=O)Nc3ccc(O)cc3)C2=O)c1	Mdm2-MdmX inh 100.4 | Mdm2 MdmX conf 84.7 | FLuc counter inactive
Cc1cccc(Oc2sc(C(=O)c3ccccc3)c(N)c2C#N)c1C	none
CCCN1C=CC(=C2C(=O)c3ccccc3C2=O)C=C1	aSyn UTR inh 132, Mdm2-MdmX inh 88 | Mdm2 MdmX conf 94 | FLuc counter 55
Cc1cc(C)nc(NC(=NCCc2c[nH]c3ccccc23)NC(=O)Nc2ccccc2)n1	Mdm2-MdmX inh 64 | Mdm2 MdmX conf inactive | FLuc counter 63
COc1ccc(CCNC(=O)CCc2ccc(S(=O)(=O)NC(C)C)cc2)cc1	none
O=C(O)c1ccc(CSC2CCCCC2)cc1	none
O=C(Nc1nc2ccccc2n1CCN1CCCCC1)c1ccco1	none
Cc1ccc(C(=O)/C=C/c2ccc(Br)cc2)o1	none
CC(NC(=O)COc1ccc(Br)cc1)C1CCCO1 (stereo unspecified)	none
COc1cc(-c2ccc(NC(=O)NC3CC3)c(OC)c2)ccc1NC(=O)NC1CC1	SKKanGAS inh 55, Mdm2-MdmX inh 91 | Mdm2 MdmX conf 57 | FLuc counter 73
CN1CCN(S(=O)(=O)c2ccc(NC(=S)NC(=O)C(C)(C)C)cc2)CC1	none
COc1ccc(Cl)cc1NC(=O)CCN1CCN(c2ccccc2C)CC1	none
O=C(c1cc(-c2ccc3c(c2)OCO3)on1)N1CCN(c2ccccc2)CC1	none
O=C(O)C1=C[C@@H](c2ccc(Br)cc2)C[C@@H](OCCCCO)O1	none
Cc1noc(C)c1S(=O)(=O)N1CCCN(C(=O)/C=C/c2ccccc2F)CC1	none (no result: SKKanGAS inh, CSC inhib, aSyn UTR inh, T cruzi inh)
CC(C)NC1=C(Cl)C(=O)c2ccccc2C1=O	none

Bioassay records deposited in PubChem by several laboratories.
